Published values of several laboratories.
Lines come from different studies, so protocols differ.
CYP3A7: Cytochrome P450 3A7 (CYP3A7, Homo sapiens, UniProt P24462)

O=C(c1ccc(F)cc1F)N1CCC(NCCSC(c2ccc(F)cc2)c2ccc(F)cc2)CC1 — compound remaining (metabolic stability; mouse, liver microsomes; 10 µM, 1 h, pH 7.4): ~30%
O=S(=O)(O)C(F)(F)C(F)(F)C(F)(F)C(F)(F)C(F)(F)C(F)(F)F — inhibition (CYP3A7; enzyme activity, inhibitor; 10 µM, pH 7.4): 29.1%
CCCC/C=C/C=C/CC(=O)O[C@@]12[C@H](OC(=O)c3ccccc3)[C@@H](C)[C@]3(O)[C@@H]4C=C(C)C(=O)[C@@]4(O)[C@H](O)C(CO)=C[C@H]3[C@@H]1C2(C)C — CC50 (MT4; cell growth or viability, ATP luminescence): > 7 µM
CC[C@H](C)[C@H]1C(=O)N2CCC[C@H]2C(=O)O[C@H](C(C)(C)C)C[C@@H](C)C[C@H](O)[C@H](C)C2=N[C@@H](CCC(=O)N[C@@H](Cc3ccc(OC)cc3)C(=O)N(C)[C@@H](C)C(=O)N1C)CS2 — compound remaining (metabolic stability; female CD-1 mouse, liver microsomes; 1 µM, 0 h, pH 7.4): 100%
C=C(C)[C@@]12O[C@@]3(/C=C/C=C/C=C/CCC)O[C@@H]1[C@@H]1[C@@H]4O[C@]4(CO)[C@@H](O)[C@]4(O)C(=O)C(C)=C[C@H]4[C@@]1(O3)[C@H](C)[C@H]2OC(=O)c1ccccc1 — IC50 (MT4; cell growth or viability, ATP luminescence; 96 h): > 0.034 µM
COC(=O)N[C@H](C(=O)NN(CC[C@@]1(Cc2ccccc2)C(=O)N([C@H]2c3ccccc3C[C@H]2O)C[C@@H]1O)Cc1ccc(-c2cccnc2)cc1)C(C)(C)C — CC50 (MT4; cell growth or viability, XTT; 5 days): > 50 µM
CCCCCCCCCC(=O)O[C@@]12[C@H](OC(=O)c3ccccc3)[C@@H](C)[C@]3(O)[C@@H]4C=C(C)C(=O)[C@@]4(O)[C@H](O)C(CO)=C[C@H]3[C@@H]1C2(C)C — CC50 (MT4; cell growth or viability, ATP luminescence): > 7 µM
C=C(C)[C@@]12O[C@@]3(/C=C/C=C/C=C/CCC)O[C@@H]1[C@@H]1[C@@H]4O[C@]4(CO)[C@@H](O)[C@]4(O)C(=O)C(C)=C[C@H]4[C@@]1(O3)[C@H](C)[C@H]2OC(=O)/C=C/c1ccc(O)cc1 — IC50 (MT4; cell growth or viability, ATP luminescence; 96 h): > 0.034 µM
Cc1ncc2n1-c1ccc(Cl)cc1C(c1ccccc1F)=NC2 — compound remaining (metabolic stability; male CD-1 mouse, liver microsomes; 1 µM, 30 min): < 7%
C=C(C)[C@@]1(O)[C@H](OC(=O)/C=C/C=C/CCCCC)[C@@H]2[C@@H]3O[C@]3(CO)[C@@H](O)[C@]3(O)C(=O)C(C)=C[C@H]3[C@@]2(O)[C@H](C)[C@H]1OC(=O)/C=C/c1ccccc1 — IC50 (MT4; cell growth or viability, ATP luminescence; 96 h): > 0.034 µM
N=c1c2c(-c3ccccc3)c(-c3ccccc3)n(Cc3ccccc3)c2ncn1[C@H]1CC[C@H](O)CC1 — compound remaining (metabolic stability; CD-1 mouse, hepatocytes; 1 µM, 4 h): 103%
CC[C@H](C)[C@H]1C(=O)N2CCC[C@H]2C(=O)O[C@H](C(C)(C)C)C[C@@H](C)C[C@H](O)CC2=N[C@@H](CCC(=O)N[C@@H](Cc3ccc(OC)cc3)C(=O)N(C)[C@@H](C)C(=O)N1C)CS2 — compound remaining (metabolic stability; female CD-1 mouse, liver microsomes; 1 µM, 0 h, pH 7.4): 100%
C=C(C)[C@]12C[C@@H](COC(=O)c3ccccc3)[C@@]34OC5(O[C@@H]1[C@@H]3[C@@H]1O[C@]1(CO)[C@@H](O)[C@@]1(O)[C@H]4[C@H]([C@H](C)[C@@H]1OC(=O)c1ccccc1)[C@H](C)CCCCCC[C@H]5O)O2 — CC50 (MT4; cell growth or viability, ATP luminescence): > 7 µM
COC(=O)N[C@H](C(=O)NN(CC[C@@]1(Cc2ccccc2)C(=O)N([C@H]2c3ccccc3C[C@H]2O[Si](C)(C)C(C)(C)C)C[C@@H]1O[Si](C)(C)C(C)(C)C)Cc1ccc(Br)cc1)C(C)(C)C — CC50 (MT4; cell growth or viability, XTT; 5 days): > 50 µM
O=S(=O)(O)C(F)(F)C(F)(F)C(F)(F)C(F)(F)C(F)(F)C(F)(F)C(F)(F)C(F)(F)F — IC50 (CYP3A7; enzyme activity, inhibitor, mass spectrometry): 16.8 µM
C=C(C)[C@@]12O[C@@]3(c4ccccc4)O[C@@H]1[C@@H]1[C@@H]4O[C@]4(CO)[C@@H](O)[C@]4(O)C(=O)C(C)=C[C@H]4[C@@]1(O3)[C@H](C)[C@H]2OC(=O)/C=C/C=C/C=C/CCC — IC50 (MT4; cell growth or viability, ATP luminescence; 96 h): > 0.034 µM
COC(=O)N[C@H](C(=O)NN(CC[C@]1(Cc2ccccc2)C(=O)N([C@H]2c3ccccc3C[C@H]2O)C[C@@H]1O)Cc1ccc(Br)cc1)C(C)(C)C — CC50 (MT4; cell growth or viability, XTT; 5 days): > 50 µM
C=C(C)[C@]1(O)C[C@@H](C)[C@@]2(O)[C@@H]([C@H]3O[C@@]4([C@H](O)[C@]3(O)COC(=O)c3ccccc3)[C@@H](OC(=O)/C=C/C=C/C=C/CCC)[C@@H](C)C[C@@H]24)[C@H]1O — IC50 (MT4; cell growth or viability, ATP luminescence; 96 h): > 0.034 µM
Cc1ncc2n1-c1ccc(Cl)cc1C(c1ccccc1F)=NC2 — compound remaining (metabolic stability; Sprague-Dawley rat, hepatocytes; 1 µM, 4 h): 0.3%
C=C(C)[C@@]12O[C@@]3(/C=C/C=C/CCCCC)O[C@@H]1[C@@H]1[C@@H]4O[C@]4(CO)[C@@H](O)[C@]4(O)C(=O)C(C)=C[C@H]4[C@@]1(O3)[C@H](C)[C@H]2OC(=O)/C=C/c1ccc(O)cc1 — IC50 (MT4; cell growth or viability, ATP luminescence; 96 h): > 0.034 µM
O=C(O)C(F)(F)C(F)(F)C(F)(F)C(F)(F)C(F)(F)C(F)(F)C(F)(F)F — inhibition (CYP3A7; enzyme activity, inhibitor; 10 µM, pH 7.4): 16.3%
